# Data: ChEMBL document CHEMBL4715780, “Biological evaluation of tetracationic compounds based on two 1,4-diazabicyclo[2.2.2]octane moieties connected by different linkers” (Bioorg Med Chem, 2016)
# Assays:
# Staphylococcus aureus [1] = test: Antibacterial activity against methicillin-resistant Staphylococcus aureus CEMTC 675 assessed as bacterial growth inhibition by CLSI protocol based serial microdilution method; assay type: functional
# Enterococcus faecalis [2] = test: Antibacterial activity against Enterococcus faecalis ATCC 51299 assessed as concentration required to inhibit visible growth by CLSI protocol based serial microdilution method; assay type: functional
# Pseudomonas aeruginosa [3] = test: Bactericidal activity against Pseudomonas aeruginosa ATCC 9027 assessed as colony forming unit at 5 ug/ml measured at 4 hrs by time kill assay (reference value: 1.2 x 10^7 CFU/ml); assay type: functional; conditions: dose 5 µg/ml
# Outline: (§1)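 Overnight Pseudomonas aeruginosa culture adjusted in Mueller–Hinton broth to about 2.5 × 10⁵ CFU/mL. Compound added at 2.5, 5 or 10 µg/mL, then incubated at 37 °C with shaking (580 rpm) for 22 h. Viable colonies counted on plates at 2, 4, 6, 8 and 22 h. Quantification limit 100 CFU/mL; triplicate.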
# Pseudomonas aeruginosa [4] = test: Bactericidal activity against Pseudomonas aeruginosa ATCC 9027 assessed as colony forming unit at 5 ug/ml measured at 2 hrs by time kill assay (reference value: 3.6 x 10^5 CFU/ml); assay type: functional; conditions: dose 5 µg/ml; outline: as §1
# Staphylococcus aureus [5] = test: Bactericidal activity against […] Staphylococcus aureus ATCC 25923 assessed as colony forming unit at 5 ug/ml measured at 6 hrs by time kill assay (reference value: 1.2 x 10^6 CFU/ml); assay type: functional; conditions: dose 5 µg/ml
# Outline: (§2)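 S. aureus overnight culture was adjusted in MHB to ~8 × 10⁵ CFU/mL. Compound was added and the mixture incubated at 37 °C with shaking (580 rpm) for 22 h. Aliquots were plated for colony counts at 2, 4, 6, 8 and 22 h, with a quantification limit of 100 CFU/mL. Runs were done in triplicate.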
# Pseudomonas aeruginosa [6] = test: Bactericidal activity against Pseudomonas aeruginosa ATCC 9027 assessed as reduction in colony forming unit at 5 ug/ml measured at 8 hrs by time kill assay relative to control; assay type: functional; design: scale not given: the % may be the effect or the level left; conditions: dose 5 µg/ml; outline: as §1
# Pseudomonas aeruginosa [7] = test: Bactericidal activity against Pseudomonas aeruginosa ATCC 9027 assessed as colony forming unit at 2.5 ug/ml measured at 6 hrs by time kill assay (reference value: 10^8 CFU/ml); assay type: functional; conditions: dose 2.5 µg/ml; outline: as §1
# Enterococcus faecalis [8] = test: Antibacterial activity against Enterococcus faecalis ATCC 51299 assessed as bacterial growth inhibition by CLSI protocol based serial microdilution method; assay type: functional
# [9] = Selectivity index, ratio of CC50 for MDCK cells to EC50 for Influenza A virus (A/Puerto Rico/8/34 (H1N1)) infected in MDCK cells; assay type: toxicity, cell-based; conditions: dog, read-out: Ratio CC50/EC50
# Outline: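 Ratio of CC₅₀ to EC₅₀, both in MDCK cells, with cytotoxicity run in parallel with the antiviral assay. EC₅₀ is the concentration halving virus production (0.3 log₁₀ EID₅₀ titre drop). It was obtained after 1 h compound pre-incubation, infection, 48 h at 37 °C, and hemagglutination read-out with 1% chicken erythrocytes.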
# Staphylococcus aureus [10] = test: Antibacterial activity against methicillin-resistant Staphylococcus aureus CEMTC 675 assessed as concentration required to inhibit visible growth by CLSI protocol based serial microdilution method; assay type: functional
# Staphylococcus aureus [11] = test: Antibacterial activity against methicillin-resistant Staphylococcus aureus CEMTC 1733 assessed as bacterial growth inhibition by CLSI protocol based serial microdilution method; assay type: functional
# Influenza A virus = test: Antiviral activity against Influenza A virus (A/Puerto Rico/8/34 (H1N1) infected in MDCK cells assessed as decrease in viral titer preincubated for 1 hr followed by viral infection and cultivated for 48 hrs followed by supernatant transferred to chicken erythrocyte for 1 hr followed by measuring ability to cause positive hemagglutination; assay type: functional, organism-based; conditions: A/Puerto Rico/8/1934(H1N1)
# Outline: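 MDCK monolayers in MEM were pre-incubated with compound for 1 h at 37 °C, then infected with 10-fold virus dilutions (10⁻¹–10⁻⁶) and held 48 h at 37 °C, 5% CO₂. Supernatant was mixed with an equal volume of 1% chicken erythrocytes, 60 min at room temperature. Titre was taken from the highest dilution giving full agglutination (log₁₀ EID₅₀). Triplicate per concentration.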
# Staphylococcus aureus [12] = test: Bactericidal activity against […] Staphylococcus aureus ATCC 25923 assessed as colony forming unit at 5 ug/ml measured at 4 hrs by time kill assay (reference value: 7.8 x 10^6 CFU/ml); assay type: functional; conditions: dose 5 µg/ml; outline: as §2
# Staphylococcus aureus [13] = test: Bactericidal activity against […] Staphylococcus aureus ATCC 25923 assessed as colony forming unit at 1.25 ug/ml measured at 4 hrs by time kill assay (reference value: 7.8 x 10^6 CFU/ml); assay type: functional; conditions: dose 1.25 µg/ml; outline: as §2
# Pseudomonas aeruginosa [14] = test: Bactericidal activity against Pseudomonas aeruginosa ATCC 9027 assessed as reduction in colony forming unit at 2.5 ug/ml measured at 6 hrs by time kill assay relative to control; assay type: functional; design: scale not given: the % may be the effect or the level left; conditions: dose 2.5 µg/ml; outline: as §1
# Pseudomonas aeruginosa [15] = test: Bactericidal activity against Pseudomonas aeruginosa ATCC 9027 assessed as reduction in colony forming unit at 2.5 ug/ml measured at 8 hrs by time kill assay relative to control; assay type: functional; design: scale not given: the % may be the effect or the level left; conditions: dose 2.5 µg/ml; outline: as §1
# Pseudomonas aeruginosa [16] = test: Bactericidal activity against Pseudomonas aeruginosa ATCC 9027 assessed as reduction in colony forming unit at 5 ug/ml measured at 2 hrs by time kill assay relative to control; assay type: functional; design: scale not given: the % may be the effect or the level left; conditions: dose 5 µg/ml; outline: as §1
# [17] = Cytotoxicity against human MCF7 cells assessed as reduction in cell viability measured after 24 hrs by MTT assay; assay type: cell-based
# Outline: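 HEK293T or MCF-7 cells in IMDM with 10% FBS, seeded at 20,000 per well and grown overnight. Compounds at […] in fresh medium for 24 h at 37 °C, 5% CO₂. MTT then added for 4 h, precipitate dissolved overnight in SDS-HCl, absorbance read at 570 nm. Viability expressed relative to untreated cells, giving CC₅₀. Duplicate wells, at least two independent repeats.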
# Staphylococcus aureus [18] = test: Antibacterial activity against methicillin-resistant Staphylococcus aureus CEMTC 1695 assessed as concentration required to inhibit visible growth by CLSI protocol based serial microdilution method; assay type: functional
# Staphylococcus aureus [19] = test: Bactericidal activity against […] Staphylococcus aureus ATCC 25923 assessed as colony forming unit at 2.5 ug/ml measured at 2 hrs by time kill assay (reference value: 10^6 CFU/ml); assay type: functional; conditions: dose 2.5 µg/ml; outline: as §2
# Staphylococcus aureus [20] = test: Bactericidal activity against […] Staphylococcus aureus ATCC 25923 assessed as colony forming unit at 5 ug/ml measured at 2 hrs by time kill assay (reference value: 10^6 CFU/ml); assay type: functional; conditions: dose 5 µg/ml; outline: as §2
# Citrobacter freundii = test: Antibacterial activity against Citrobacter freundii ATCC 8090 assessed as concentration required to inhibit visible growth by CLSI protocol based serial microdilution method; assay type: functional
# Staphylococcus aureus [21] = test: Antibacterial activity against methicillin-resistant Staphylococcus aureus CEMTC 1695 assessed as bacterial growth inhibition by CLSI protocol based serial microdilution method; assay type: functional
# Staphylococcus aureus [22] = test: Bactericidal activity against […] Staphylococcus aureus ATCC 25923 assessed as colony forming unit at 1.25 ug/ml measured at 2 hrs by time kill assay (reference value: 10^6 CFU/ml); assay type: functional; conditions: dose 1.25 µg/ml; outline: as §2
# Staphylococcus aureus [23] = test: Bactericidal activity against […] Staphylococcus aureus ATCC 25923 assessed as colony forming unit at 1.25 ug/ml measured at 6 hrs by time kill assay (reference value: 1.2 x 10^6 CFU/ml); assay type: functional; conditions: dose 1.25 µg/ml; outline: as §2
# Proteus vulgaris = test: Antibacterial activity against Proteus vulgaris ATCC 6380 assessed as concentration required to inhibit visible growth by CLSI protocol based serial microdilution method; assay type: functional
SMILES,MIC (Staphylococcus aureus [1]),MBC (Enterococcus faecalis [2]),Activity (Pseudomonas aeruginosa [3]),Activity (Pseudomonas aeruginosa [4]),Activity (Staphylococcus aureus [5]),Activity (Pseudomonas aeruginosa [6]),Activity (Pseudomonas aeruginosa [7]),MIC (Enterococcus faecalis [8]),selectivity ratio [9],MBC (Staphylococcus aureus [10]),MIC (Staphylococcus aureus [11]),EC50 (Influenza A virus),Activity (Staphylococcus aureus [12]),Activity (Staphylococcus aureus [13]),Activity (Pseudomonas aeruginosa [14]),Activity (Pseudomonas aeruginosa [15]),Activity (Pseudomonas aeruginosa [16]),CC50 at 24 h [17],MBC (Staphylococcus aureus [18]),Activity (Staphylococcus aureus [19]),also measured
CCCCCCCCCCCC[N+]12CC[N+](CCC[N+]34CC[N+](CCCCCCCCCCCC)(CC3)CC4)(CC1)CC2,0.5 µg/mL,3.1 µg/mL,<100 CFU/ml,<100 CFU/ml,<100 CFU/ml,>=99.9%,<100 CFU/ml,1.6 µg/mL,7,1 µg/mL,1 µg/mL,1.9 µg/mL,<100 CFU/ml,<100 CFU/ml,>=99.9%,>=99.9%,>=99.9%,5 µg/mL,1 µg/mL,330 CFU/ml,Activity (Staphylococcus aureus [20]): <100 CFU/ml; MBC (Citrobacter freundii): 3.1 µg/mL; MIC (Staphylococcus aureus [21]): 1 µg/mL; Activity (Staphylococcus aureus [22]): <100 CFU/ml; Activity (Staphylococcus aureus [23]): <100 CFU/ml; MBC (Proteus vulgaris): > 100 µg/mL
CCCCCCCCCCCC[N+]12CC[N+](Cc3ccccc3C[N+]34CC[N+](CCCCCCCCCCCC)(CC3)CC4)(CC1)CC2,0.5 µg/mL,1.6 µg/mL,<100 CFU/ml,130 CFU/ml,<100 CFU/ml,>=99.9%,<100 CFU/ml,0.8 µg/mL,2,1 µg/mL,1 µg/mL,1 µg/mL,<100 CFU/ml,<100 CFU/ml,>=99.9%,>=99.9%,>=99.9%,4 µg/mL,1 µg/mL,1000 CFU/ml,Activity (Staphylococcus aureus [20]): <100 CFU/ml; MBC (Citrobacter freundii): 1.6 µg/mL; MIC (Staphylococcus aureus [21]): 1 µg/mL; Activity (Staphylococcus aureus [22]): <670 CFU/ml; Activity (Staphylococcus aureus [23]): <100 CFU/ml; MBC (Proteus vulgaris): > 100 µg/mL
